Reference: ChEMBL document CHEMBL1149247, “New COX-2/5-LOX inhibitors: apoptosis-inducing agents potentially useful in prostate cancer chemotherapy” (J Med Chem, 2004)

Legend:
[1] = target: Prostaglandin G/H synthase 1 (Homo sapiens, UniProt P23219); assay: Inhibition of COX1 expressed in CHO cells assessed as inhibition of arachidonic acid-stimulated PGE2 production by enzyme immunoassay; type: functional, cell-based
[2] = target: T1, Prostaglandin G/H synthase 2 (Homo sapiens, UniProt P35354); assay: Inhibition of COX2 expressed in CHO cells assessed as inhibition of arachidonic acid-stimulated PGE2 production by enzyme immunoassay
T1 sequence (P35354 whole entry): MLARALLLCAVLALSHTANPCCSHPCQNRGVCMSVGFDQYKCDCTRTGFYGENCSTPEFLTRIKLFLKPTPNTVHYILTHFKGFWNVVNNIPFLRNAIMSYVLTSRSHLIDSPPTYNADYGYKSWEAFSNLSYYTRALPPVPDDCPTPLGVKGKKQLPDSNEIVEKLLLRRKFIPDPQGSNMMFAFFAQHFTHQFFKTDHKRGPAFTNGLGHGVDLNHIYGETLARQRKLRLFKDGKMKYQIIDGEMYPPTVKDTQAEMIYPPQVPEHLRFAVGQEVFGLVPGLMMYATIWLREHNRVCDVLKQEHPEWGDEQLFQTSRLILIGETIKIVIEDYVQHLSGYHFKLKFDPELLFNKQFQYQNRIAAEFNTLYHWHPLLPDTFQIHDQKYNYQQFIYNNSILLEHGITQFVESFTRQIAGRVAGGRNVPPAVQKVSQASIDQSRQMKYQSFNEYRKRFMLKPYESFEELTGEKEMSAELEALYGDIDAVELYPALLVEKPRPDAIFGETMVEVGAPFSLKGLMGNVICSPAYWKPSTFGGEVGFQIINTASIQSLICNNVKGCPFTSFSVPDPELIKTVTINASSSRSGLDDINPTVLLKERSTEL

[3] = species on record: Homo sapiens; assay: Selectivity for COX2 over COX1
How it was run: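 Ratio of COX-1 to COX-2 IC50s, each taken from PGE2 production in CHO cells transfected with COX-1 or with COX-2. Cells were seeded and, 18 h later, given fresh Ham's F12 with 10% fetal calf serum with or without compound. After 10 min they were stimulated with arachidonic acid, then for 10 min with calcium ionophore A 23187. Intracellular PGE2 was read by enzyme immunoassay, n = 2.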

[4] = target: T2, Polyunsaturated fatty acid 5-lipoxygenase (Homo sapiens, UniProt P09917); assay: Inhibition of 5LOX in human whole blood assessed as inhibition of calcium ionophore A 23187-stimulated 5HETE production by HPLC analysis; type: functional, tissue-based
T2 sequence (P09917 whole entry): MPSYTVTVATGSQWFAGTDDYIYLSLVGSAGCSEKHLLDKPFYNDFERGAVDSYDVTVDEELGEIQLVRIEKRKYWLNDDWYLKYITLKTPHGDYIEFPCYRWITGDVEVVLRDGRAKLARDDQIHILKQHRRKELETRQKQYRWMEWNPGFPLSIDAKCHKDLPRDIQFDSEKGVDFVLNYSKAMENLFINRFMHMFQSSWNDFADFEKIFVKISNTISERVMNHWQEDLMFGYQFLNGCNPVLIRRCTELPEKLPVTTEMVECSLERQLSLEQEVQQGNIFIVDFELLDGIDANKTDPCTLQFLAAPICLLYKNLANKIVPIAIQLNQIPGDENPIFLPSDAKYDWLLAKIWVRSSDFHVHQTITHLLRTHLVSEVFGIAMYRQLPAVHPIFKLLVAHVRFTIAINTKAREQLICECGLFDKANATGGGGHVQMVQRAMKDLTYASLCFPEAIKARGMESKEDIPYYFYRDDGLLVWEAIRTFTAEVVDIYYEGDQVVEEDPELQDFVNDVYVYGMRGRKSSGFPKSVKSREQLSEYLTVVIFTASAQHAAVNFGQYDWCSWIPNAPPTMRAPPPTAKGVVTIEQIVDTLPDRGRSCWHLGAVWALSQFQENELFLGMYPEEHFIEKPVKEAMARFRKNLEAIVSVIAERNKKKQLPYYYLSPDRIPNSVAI
How it was run: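 Heparinized human whole blood, 1 mL aliquots, preincubated 15 min at 37 °C with compound or DMSO vehicle; then stimulated with 40 μM A 23187 for 15 min at 37 °C. 5-HETE extracted into ethyl acetate, then HPLC on a C18 column, methanol/water/acetic acid 80:20:0.08, pH 6.0, UV at 234 nm. IC50 from n = 2.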

[5] = tested on: PC-3; assay: Antiproliferative activity against androgen-independent human PC3 cells at 100 uM after 72 hrs by MTT test; type: functional
How it was run: (§1)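 Prostate carcinoma cells kept at 37 °C, 5% CO2 in RPMI 1640 with 10% fetal calf serum; seeded 1.8 × 10⁴ (PC 3) or 5.0 × 10⁴ (LNCaP) cells/well, grown 3 days, serum-starved 24 h for synchronization, then exposed 72 h to compounds in medium (<0.1% DMSO); growth read by colorimetric MTT. Mean of at least four independent determinations; single-dose lines at 100 μM.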

[6] = tested on: LNCaP; assay: Antiproliferative activity against androgen-sensitive human LNCaP cells at 100 uM after 72 hrs by MTT test; type: functional; how it was run: as §1
[7] = tested on: LNCaP; assay: Cell cycle arrest in human LNCaP cells by accumulation at subG1 phase at 10 uM after 72 hrs by FACS flow cytometry; type: functional
How it was run: (§2)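 LNCaP or PC 3 cells seeded in 6-well plates, synchronized 24 h in serum-free medium, treated 72 h with varying compound concentrations; trypsinized cells pooled with supernatants, pelleted, fixed in cold ethanol overnight at 4 °C, then 30 min in PBS with RNase and propidium iodide. FACScan flow cytometry quantified sub-G1 (sub-diploid), G1, S and G2-M fractions as percent of cells.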

[8] = tested on: LNCaP; assay: Cell cycle arrest in human LNCaP cells by accumulation at G1 phase at 10 uM after 72 hrs by FACS flow cytometry; type: functional; how it was run: as §2
[9] = tested on: LNCaP; assay: Cell cycle arrest in human LNCaP cells by accumulation at S phase at 10 uM after 72 hrs by FACS flow cytometry; type: functional; how it was run: as §2
[10] = tested on: LNCaP; assay: Cell cycle arrest in human LNCaP cells by accumulation at G2M phase at 10 uM after 72 hrs by FACS flow cytometry; type: functional; how it was run: as §2
[11] = tested on: PC-3; assay: Antiproliferative activity against androgen-independent human PC3 cells after 72 hrs by MTT test; type: functional, cell-based; settings: PC-3, 72 h; how it was run: as §1

Prostaglandin G/H synthase 1, sequence (P23219 whole entry): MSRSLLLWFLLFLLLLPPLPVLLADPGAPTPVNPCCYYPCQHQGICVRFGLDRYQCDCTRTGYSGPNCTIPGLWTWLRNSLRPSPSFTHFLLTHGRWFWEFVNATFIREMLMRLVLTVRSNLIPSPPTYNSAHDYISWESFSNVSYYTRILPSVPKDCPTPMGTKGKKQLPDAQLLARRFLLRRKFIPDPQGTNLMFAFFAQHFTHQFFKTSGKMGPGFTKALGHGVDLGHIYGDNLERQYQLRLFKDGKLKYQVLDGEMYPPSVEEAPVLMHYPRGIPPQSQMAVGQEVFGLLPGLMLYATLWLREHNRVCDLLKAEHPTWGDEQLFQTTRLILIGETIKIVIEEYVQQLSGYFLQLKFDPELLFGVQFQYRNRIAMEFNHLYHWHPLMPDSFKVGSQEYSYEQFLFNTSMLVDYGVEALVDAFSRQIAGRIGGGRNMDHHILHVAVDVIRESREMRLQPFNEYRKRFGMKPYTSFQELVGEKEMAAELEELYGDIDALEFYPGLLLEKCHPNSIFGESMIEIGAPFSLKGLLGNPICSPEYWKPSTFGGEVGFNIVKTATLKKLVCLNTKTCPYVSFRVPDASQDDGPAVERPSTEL

SMILES | IC50 [1] [nM] | IC50 [2] [nM] | Selectivity ratio [3] | IC50 [4] [nM] | Activity [5] [%] | Activity [6] [%] | Activity [7] [%] | Activity [8] [%] | Activity [9] [%] | Activity [10] [%] | IC50 [11] [nM]
CS(=O)(=O)c1ccc(-n2nc(COc3cccc([N+](=O)[O-])c3)cc2-c2ccccc2)cc1 | > 100000 | 740 | > 134 | > 10000 | – | – | – | – | – | – | –
COC1(c2cc(F)cc(OCc3cc(-c4ccccc4)n(-c4ccc(OC(F)(F)F)cc4)n3)c2)CCOCC1 | – | 820 | – | 850 | 0 | 0 | 3.6 | 74.7 | 10.6 | 11 | –
COc1cc(OCc2cc(-c3ccccc3)n(-c3ccc(S(C)(=O)=O)cc3)n2)cc(OC)c1OC | 17600 | 220 | 78 | > 10000 | – | – | – | – | – | – | –
CS(=O)(=O)c1ccc(-n2nc(COc3cccc(N4CCOCC4)c3)cc2-c2ccccc2)cc1 | 38100 | 920 | 41 | > 10000 | – | – | – | – | – | – | –
COC1(c2cc(F)cc(OCc3cc(-c4ccccc4)n(-c4ccc(C)c(C)c4)n3)c2)CCOCC1 | – | 410 | – | 760 | – | 26 | 3.9 | 69.5 | 11.5 | 15 | 55000
COC1(c2cc(F)cc(OCc3cc(-c4ccccc4)n(-c4ccc(C)cc4)n3)c2)CCOCC1 | 1560 | 930 | 1 | 720 | 0 | 18 | 3.5 | 71.3 | 10.7 | 14.6 | –
COc1cc(OC)cc(OCc2cc(-c3ccccc3)n(-c3ccc(S(C)(=O)=O)cc3)n2)c1 | 25100 | 870 | 29 | > 10000 | – | – | – | – | – | – | –
CS(=O)(=O)c1ccc(-n2nc(COc3cc(F)cc(C#N)c3)cc2-c2ccccc2)cc1 | 99600 | 570 | 176 | > 10000 | – | – | – | – | – | – | –
COc1ccc(-n2nc(COc3cc(F)cc(C4(OC)CCOCC4)c3)cc2-c2ccccc2)cc1 | 36 | 300 | < 1 | 770 | – | – | 2.8 | 69 | 11.4 | 17 | –
COc1ccc(OCc2cc(-c3ccccc3)n(-c3ccc(S(C)(=O)=O)cc3)n2)cc1OC | > 100000 | 700 | > 142 | > 10000 | – | – | – | – | – | – | –
CCOc1cccc(OCc2cc(-c3ccccc3)n(-c3ccc(S(C)(=O)=O)cc3)n2)c1 | > 100000 | 900 | > 112 | > 10000 | – | – | – | – | – | – | –
COC1(c2cc(F)cc(OCc3cc(-c4ccccc4)n(-c4ccc(Cl)cc4)n3)c2)CCOCC1 | 1810 | 930 | 2 | 830 | 0 | 0 | 2.5 | 75.5 | 11.1 | 11.1 | –
CS(=O)(=O)c1ccc(-n2nc(COc3ccc4c(c3)OCO4)cc2-c2ccccc2)cc1 | 15800 | 450 | 35 | > 10000 | – | – | – | – | – | – | –
COC1(c2cc(F)cc(OCc3cc(-c4ccccc4)n(-c4ccc(Cl)c(Cl)c4)n3)c2)CCOCC1 | – | 700 | – | 800 | 21 | 32 | 4.6 | 68.2 | 11.5 | 15.5 | –
COC1(c2cc(F)cc(OCc3cc(-c4ccccc4)n(-c4ccc(F)cc4)n3)c2)CCOCC1 | 1130 | 960 | 1 | 480 | 7 | 3 | 4 | 71.3 | 9.7 | 15.3 | –
COc1cc(F)cc(OCc2cc(-c3ccccc3)n(-c3ccc(S(C)(=O)=O)cc3)n2)c1 | 44300 | 310 | 142 | > 10000 | – | – | – | – | – | – | –
COC1(c2cc(F)cc(OCc3ccc4c(ccc(=O)n4C)c3)c2)CCOCC1 [ZD-2138] | > 100000 | > 100000 | – | 83 | – | – | – | – | – | – | –
COC1(c2cc(F)cc(OCc3cc(-c4ccccc4)n(-c4ccccc4)n3)c2)CCOCC1 | 7140 | 610 | 12 | 570 | 0 | 0 | 3 | 72.9 | 10.6 | 13.9 | –
